According to ChEMBL document CHEMBL1667757, “Efficient and novel one-pot synthesis of antifungal active 1-substituted-8-aryl-3-alkyl/aryl-4H-pyrazolo[4,5-f][1,2,4]triazolo[4,3-b][1,2,4]triazepines using solid support” (2011):

What was measured:
Assay type in all cases: functional
Aspergillus flavus [1] = test: Antifungal activity against Aspergillus flavus at 500 ug after 24 hrs by paper disc technique; settings: for zone of inhibition at 500 µg/disc: Aspergillus flavus, 24 h, read-out: DIZ
How it was run: (§1)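 Paper disc diffusion on double-layer potato dextrose agar: 15 mL sterile base topped with 15 mL medium seeded at 40 °C with spores from ten-day cultures; streptomycin added to prevent bacterial growth. Compounds dissolved in DMF at 500 or 1000 µg/mL and applied to 6 mm filter paper discs on chilled seeded plates. Plates incubated at 28 ± 2 °C. Inhibition zone measured from disc centre at 24 h, percent inhibition calculated as (C − T)/C × 100. Fluconazole at same concentrations served as standard.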

Aspergillus niger [2] = test: Antifungal activity against Aspergillus niger at 1000 ug after 24 hrs by paper disc technique; settings: for zone of inhibition at 1000 µg/disc: Aspergillus niger, 24 h, read-out: DIZ; how it was run: as §1
Penicillium sp. [3] = test: Antifungal activity against Penicillium species at 500 ug after 24 hrs by paper disc technique; settings: for zone of inhibition at 500 µg/disc: Penicillium sp., 24 h, read-out: DIZ; how it was run: as §1
Aspergillus flavus [4] = test: Antifungal activity against Aspergillus flavus at 1000 ug after 24 hrs by paper disc technique; settings: for zone of inhibition at 1000 µg/disc: Aspergillus flavus, 24 h, read-out: DIZ; how it was run: as §1
Penicillium sp. [5] = test: Antifungal activity against Penicillium species at 1000 ug after 24 hrs by paper disc technique; settings: for zone of inhibition at 1000 µg/disc: Penicillium sp., 24 h, read-out: DIZ; how it was run: as §1
Rhizopus [6] = test: Antifungal activity against Rhizopus species at 500 ug after 24 hrs by paper disc technique; settings: for zone of inhibition at 500 µg/disc: Rhizopus, 24 h, read-out: DIZ; how it was run: as §1
Rhizopus [7] = test: Antifungal activity against Rhizopus species at 1000 ug after 24 hrs by paper disc technique; settings: for zone of inhibition at 1000 µg/disc: Rhizopus, 24 h, read-out: DIZ; how it was run: as §1
Aspergillus niger [8] = test: Antifungal activity against Aspergillus niger at 500 ug after 24 hrs by paper disc technique; settings: for zone of inhibition at 500 µg/disc: Aspergillus niger, 24 h, read-out: DIZ; how it was run: as §1

Row | Structure (SMILES) | Activity (Aspergillus flavus [1]) [%] | zone of inhibition at 500 µg/disc (Aspergillus flavus [1]) [mm] | percent inhibition (Aspergillus niger [2]) [%] | zone of inhibition at 1000 µg/disc (Aspergillus niger [2]) [mm] | Activity (Penicillium sp. [3]) [%] | zone of inhibition at 500 µg/disc (Penicillium sp. [3]) [mm] | percent growth inhibition (Aspergillus flavus [4]) [%] | zone of inhibition at 1000 µg/disc (Aspergillus flavus [4]) [mm] | percent inhibition (Penicillium sp. [5]) [%] | zone of inhibition at 1000 µg/disc (Penicillium sp. [5]) [mm] | Activity (Rhizopus [6]) [%] | zone of inhibition at 500 µg/disc (Rhizopus [6]) [mm] | Activity (Rhizopus [7]) [%] | zone of inhibition at 1000 µg/disc (Rhizopus [7]) [mm] | Activity (Aspergillus niger [8]) [%] | zone of inhibition at 500 µg/disc (Aspergillus niger [8]) [mm]
1 | O=[N+]([O-])c1ccc(-c2nnc3n2Nc2c(c(-c4ccc(Br)cc4)nn2-c2ccccc2)C=N3)cc1 | 31.33 | 18 | 3.33 | 2 | 3.33 | 2 | 13.33 | 8 | 8.33 | 5 | 40 | 24 | 35.36 | 21 | 23.33 | 14
2 | Clc1ccc(-c2nnc3n2Nc2c(c(-c4ccc(Br)cc4)nn2-c2ccccc2)C=N3)cc1 | 36.66 | 22 | 35.36 | 21 | 15 | 9 | 40 | 24 | 13.33 | 8 | 60.66 | 40 | 53.33 | 32 | 53.33 | 32
3 | C1=Nc2nnc(-c3ccccc3)n2Nc2c1c(-c1ccccc1)nn2-c1ccccc1 | 35.36 | 21 | 51.66 | 31 | 8.33 | 5 | 35.36 | 21 | 3.33 | 2 | 66.66 | 36 | 65 | 39 | 33.33 | 20
4 | O=[N+]([O-])c1ccc(-c2nn(-c3ccccc3)c3c2C=Nc2nnc(-c4ccccc4)n2N3)cc1 | 40 | 24 | 33.33 | 20 | 12.98 | 7 | 36.66 | 22 | 15 | 9 | 65 | 39 | 66.66 | 36 | 51.66 | 31
5 | Brc1ccc(-c2nn(-c3ccccc3)c3c2C=Nc2nnc(Cc4ccccc4)n2N3)cc1 | 33.33 | 20 | 23.33 | 14 | 8.33 | 5 | 13.33 | 8 | – | – | 46.66 | 28 | 40 | 24 | 3.33 | 2
6 | O=[N+]([O-])c1ccc(-c2nn(-c3ccccc3)c3c2C=Nc2nnc(-c4ccc([N+](=O)[O-])cc4)n2N3)cc1 | 5 | 3 | 25 | 15 | – | – | 15 | 9 | – | – | 30 | 18 | 38.33 | 23 | 13.33 | 8
7 | Brc1ccc(-c2nn(-c3ccccc3)c3c2C=Nc2nnc(-c4ccccc4)n2N3)cc1 | 31.33 | 18 | 21.33 | 12 | 8.33 | 5 | 11.33 | 6 | 13.33 | 8 | 42.66 | 26 | 38 | 22 | 3.33 | 2
8 | OC(Cn1cncn1)(Cn1cncn1)c1ccc(F)cc1F [FLUCONAZOLE] | 58.33 | 35 | 80 | 48 | 86.66 | 52 | 70 | 42 | 90 | 54 | 63.33 | 38 | 70 | 42 | 70 | 42
9 | Cc1n[nH]c2c1C=Nc1nnc(-c3ccc(Cl)cc3)n1N2 | 36.66 | 22 | 53.33 | 32 | 13.33 | 8 | 40 | 24 | 15 | 9 | 51.66 | 31 | 60.66 | 40 | 38.33 | 23
10 | O=[N+]([O-])c1ccc(-c2nn(-c3ccccc3)c3c2C=Nc2nnc(Cc4ccccc4)n2N3)cc1 | 33.33 | 20 | 23.33 | 14 | – | – | 13.33 | 8 | – | – | 46.66 | 28 | 40 | 24 | 3.33 | 2
11 | Cc1n[nH]c2c1C=Nc1nnc(-c3ccccc3)n1N2 | 33.33 | 20 | 53.33 | 32 | 10 | 6 | 40 | 24 | 13.33 | 8 | 53.33 | 32 | 60.66 | 40 | 36.66 | 22
